In ChEMBL document CHEMBL1926562, “Design, synthesis and biological activity of sphingosine kinase 2 selective inhibitors” (Bioorg Med Chem, 2012):
The source made the active and inactive calls. The calls are words filed in the database; no cut-off is given here.

Columns and labels:
Sphingosine kinase 1 [1] = target: T1, Sphingosine kinase 1 (Homo sapiens, UniProt Q9NYA1); assay: Inhibition of human SphK1 expressed in baculovirus infected Sf9 insect cells assessed as remaining activity using sphingosine and [gamma-(32)P]-ATP as substrate at 100 uM by scintillation proximity counting
T1 sequence (Q9NYA1 whole entry): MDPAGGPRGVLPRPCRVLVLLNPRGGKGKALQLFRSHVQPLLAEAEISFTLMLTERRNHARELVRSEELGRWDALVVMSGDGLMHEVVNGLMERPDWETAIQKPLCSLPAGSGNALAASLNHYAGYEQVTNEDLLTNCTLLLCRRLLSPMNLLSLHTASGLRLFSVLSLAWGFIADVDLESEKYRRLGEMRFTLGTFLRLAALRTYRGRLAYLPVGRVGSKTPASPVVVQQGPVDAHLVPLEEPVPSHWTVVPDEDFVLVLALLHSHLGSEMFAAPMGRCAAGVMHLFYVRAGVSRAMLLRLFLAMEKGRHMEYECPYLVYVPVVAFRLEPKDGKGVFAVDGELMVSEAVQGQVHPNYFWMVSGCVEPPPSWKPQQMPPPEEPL
Outline: (§1)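 Enzyme source: supernatant (10,000×g) of homogenized Sf9 cells infected with recombinant virus for 72 h, 2-3 μg protein per reaction. Sphingosine substrate at 10 μM for SphK1 and 5 μM for SphK2. Initial screen used inhibitor at 100 μM, with some compounds at 10 μM. Read-out is percent of remaining kinase activity, averaged over three experiments.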

[2] = target: T2, Sphingosine kinase 2 (Mus musculus) (UniProt Q9JIA7); assay: Inhibition of mouse SphK2 expressed in baculovirus infected Sf9 insect cells assessed as remaining activity using sphingosine and [gamma-(32)P]-ATP at 100 uM by scintillation proximity counting; outline: as §1
T2 sequence (whole entry): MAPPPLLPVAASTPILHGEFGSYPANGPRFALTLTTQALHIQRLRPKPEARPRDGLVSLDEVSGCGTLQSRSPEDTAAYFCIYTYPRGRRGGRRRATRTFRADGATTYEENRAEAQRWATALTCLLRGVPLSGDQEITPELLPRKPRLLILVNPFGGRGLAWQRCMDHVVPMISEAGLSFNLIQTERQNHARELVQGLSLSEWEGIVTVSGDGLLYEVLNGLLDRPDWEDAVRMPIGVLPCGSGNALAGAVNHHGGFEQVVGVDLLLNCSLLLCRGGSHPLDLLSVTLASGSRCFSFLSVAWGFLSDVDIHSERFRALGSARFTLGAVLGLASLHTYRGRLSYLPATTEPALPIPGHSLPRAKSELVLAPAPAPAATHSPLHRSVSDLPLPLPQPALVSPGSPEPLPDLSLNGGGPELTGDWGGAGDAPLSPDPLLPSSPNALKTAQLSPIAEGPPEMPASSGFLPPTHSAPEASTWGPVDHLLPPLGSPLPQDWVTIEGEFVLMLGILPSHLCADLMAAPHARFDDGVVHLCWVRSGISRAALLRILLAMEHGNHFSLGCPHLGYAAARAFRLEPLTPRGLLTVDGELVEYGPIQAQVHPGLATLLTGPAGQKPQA

Sphingosine kinase 1 [3] = target: T1, Sphingosine kinase 1; assay: Inhibition of human SphK1 expressed in baculovirus infected Sf9 insect cells using sphingosine and [gamma-(32)P]-ATP by scintillation proximity assay
Outline: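 Ki calculated as Ki = [I]/(K′m/Km – 1), using a sphingosine Km of 10 μM for SphK1 and 5 μM for SphK2. Enzyme came from infected Sf9 cell extract (10,000×g supernatant, 2-3 μg protein).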

[4] = Selectivity ratio of Ki/Km for human SphK1 to Ki/Km for mouse SphK2
Outline: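 Selectivity calculated as (Ki/Km)SphK1 divided by (Ki/Km)SphK2, with sphingosine Km taken as 10 μM for SphK1 and 5 μM for SphK2.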

Sphingosine kinase 2 = target: T3, Sphingosine kinase 2 (Mus musculus, UniProt Q9JIA7); assay: Inhibition of mouse SphK2 expressed in baculovirus infected Sf9 insect cells using sphingosine and [gamma-(32)P]-ATP by scintillation proximity assay
T3 sequence (Q9JIA7 whole entry): T2 sequence (whole entry)

[5] = target: T2, Sphingosine kinase 2 (Mus musculus); assay: Inhibition of mouse SphK2 expressed in baculovirus infected Sf9 insect cells assessed as remaining activity using sphingosine and [gamma-(32)P]-ATP at 10 uM by scintillation proximity counting; outline: as §1
[6] = target: T2, Sphingosine kinase 2 (Mus musculus); assay: Inhibition of mouse SphK2 expressed in baculovirus infected Sf9 insect cells using sphingosine and [gamma-(32)P]-ATP at 10 uM by scintillation proximity counting; outline: as §1

Row | Structure (SMILES) | Activity (Sphingosine kinase 1 [1]) [%] | Activity [2] [%] | further results
1 | CCCCCCCCc1ccc(C2CCC(O)(C[N+](=O)[O-])CC2)cc1 (stereo unspecified) | 100 | 52.7 | 
2 | CCCCCCCCc1ccc(C2CCC(=CCO)CC2)cc1 (stereo unspecified) | 100 | 66.7 | 
3 | C=CC[N+](C)(C)[C@H]1CC[C@H](c2ccc(CCCCCCCC)cc2)CC1 | 30.4 | 2.1 | 
4 | CCCCCCCCc1ccc(C2CCC(N)(C#N)CC2)cc1 (stereo unspecified) | 101 | 61.8 | 
5 | CCCCCCCCc1ccc([C@H]2CC[C@H]([N+](C)(C)C(C)C)CC2)cc1 | 49.1 | 11.5 | Ki (Sphingosine kinase 1 [3]): > 100 µM; Ki (Sphingosine kinase 2): 33 µM
6 | CCCCCCCCc1ccc(-c2cccc(N3CCNCC3)n2)cc1 |  |  | Activity [5]: 87.3%
7 | CCCCCCCCc1ccc([C@H]2CC[C@H](N(C)CCC)CC2)cc1 | 77 | 45.9 | 
8 | CCCCCCCCc1ccc([C@H]2CC[C@@H]([N+](C)(C)C(C)C)CC2)cc1 | 101 | 10.4 | inhibition [6]: Active
9 | CCCCCCCCc1ccc([C@H]2CC[C@@H](N(C)CCC)CC2)cc1 | 90.7 | 65.5 | 
10 | CCCCCCCCc1ccc([C@H]2CC[C@@H](N(C)C(C)C)CC2)cc1 | 113 | 101 | 
11 | CCCCCCCCc1ccc(C2CCC(=NO)CC2)cc1 (stereo unspecified) | 130 | 56.5 | 
12 | CCCCCCCCc1ccc([C@H]2CC[C@H]([N+](C)(C)Cc3ccccc3)CC2)cc1 | 25.7 | 8.3 | 
13 | CCCCCCCCc1ccc([C@H]2CC[C@@H]([N+](C)(C)C)CC2)cc1 | 65.8 | 8.3 | inhibition [6]: Active
14 | CCCCCCCCc1ccc([C@H]2CC[C@@H]([N+](C)(C)CCC)CC2)cc1 | 25.1 | 3.2 | inhibition [6]: Active
15 | CCCCCCCCc1ccc(-c2ccc(-n3ccccc3=O)nc2)cc1 |  |  | Activity [5]: 93.7%
16 | CCCCCCCCc1ccc(-c2cnc(N)cn2)cc1 |  |  | Activity [5]: 99%
17 | CCCCCCCCc1ccc(C2CCC(=CC(=O)OC)CC2)cc1 (stereo unspecified) | 101 | 101 | 

The next lines start with results.

Row | Activity (Sphingosine kinase 1 [1]) [%] | Activity [2] [%] | Structure (SMILES) | further results
18 | 33 | 23 | CCCCCCCCc1ccc([C@H]2CC[C@H](NCc3ccncc3)CC2)cc1 | 
19 | 91.8 | 100 | C=CCN[C@H]1CC[C@@H](c2ccc(CCCCCCCC)cc2)CC1 | 
20 | 75.6 | 18.3 | CCCCCCCCc1ccc([C@H]2CC[C@@H](NCCC)CC2)cc1 | 
21 | 47 | 25 | CCCCCCCCc1ccc([C@H]2CC[C@H](N)CC2)cc1 | Ki (Sphingosine kinase 1 [3]): 32 µM; Selectivity ratio [4]: 0.55; Ki (Sphingosine kinase 2): 29 µM
22 | 98.4 | 67.2 | CCCCCCCCc1ccc([C@H]2CC[C@@H](NCc3ccccc3)CC2)cc1 | 
23 | 22.4 | 8.9 | CCCCCCCCc1ccc([C@H]2CC[C@@H](NCCO)CC2)cc1 | 
24 | 21.6 | 8.5 | CCCCCCCCc1ccc([C@H]2CC[C@H](NCCO)CC2)cc1 | Ki (Sphingosine kinase 1 [3]): 22 µM; Selectivity ratio [4]: 1.23; Ki (Sphingosine kinase 2): 38 µM
25 | 46.3 | 9 | CCCCCCCCc1ccc([C@H]2CC[C@H](N(C)C)CC2)cc1 | Ki (Sphingosine kinase 1 [3]): 40 µM; Selectivity ratio [4]: 0.74; Ki (Sphingosine kinase 2): 27 µM
26 | 69.8 | 5.4 | CCCCCCCCc1ccc([C@H]2CC[C@@H](NC)CC2)cc1 | Ki (Sphingosine kinase 1 [3]): > 100 µM; Ki (Sphingosine kinase 2): 40 µM
27 | 15.8 | 5.5 | CCCCCCCCc1ccc([C@H]2CC[C@H](NCCC)CC2)cc1 | 
28 | 20.5 | 20.1 | CCCCCCCCc1ccc([C@H]2CC[C@H](NCCCC)CC2)cc1 | 
29 | 90 | 16.5 | CCCCCCCCc1ccc([C@H]2CC[C@@H](NC(C)C)CC2)cc1 | 
30 | 100 | 101 | C#CCN[C@H]1CC[C@@H](c2ccc(CCCCCCCC)cc2)CC1 | 
31 | 83.9 | 50.8 | CCCCCCCCc1ccc([C@H]2CC[C@@H](N(C)C)CC2)cc1 | 
32 | 10.5 | 3 | CCCCCCCCc1ccc([C@H]2CC[C@H]([N+](C)(C)CCO)CC2)cc1 | Ki (Sphingosine kinase 1 [3]): 70 µM; Selectivity ratio [4]: 2.5; Ki (Sphingosine kinase 2): 14 µM
33 | 15.7 | 7.7 | CCCCCCCCc1ccc([C@H]2CC[C@H](NC)CC2)cc1 | 
34 | 113 | 116 | CCCCCCCCc1ccc([C@H]2CC[C@@H](NC3CC3)CC2)cc1 | 
35 | 113 | 70.9 | CCCCCCCCc1ccc([C@H]2CC[C@H](O)CC2)cc1 | 
36 | 100 | 60.6 | CCCCCCCCc1ccc([C@H]2CC[C@@H](NCCCC)CC2)cc1 | 
37 | 80.9 | 32.6 | CCCCCCCCc1ccc([C@H]2CC[C@@H]([N+](C)(C)CCO)CC2)cc1 | inhibition [6]: Active
38 | 19 | 5.7 | C=CCN[C@H]1CC[C@H](c2ccc(CCCCCCCC)cc2)CC1 | 
39 | 109 | 100 | C#CCN[C@H]1CC[C@H](c2ccc(CCCCCCCC)cc2)CC1 | 
40 | 83.9 | 53.3 | CCCCCCCCc1ccc([C@H]2CC[C@H](NCc3ccccc3)CC2)cc1 | 
41 | 65 | 77 | CCCCCCCCc1ccc([C@H]2CC[C@H](NC3CC3)CC2)cc1 | 
42 | 24.6 | 23.9 | CCCCCCCCc1ccc([C@H]2CC[C@H](NC(C)C)CC2)cc1 | 
